Tested on: Plasmodium yoelii
Test: NOVARTIS: Antimalarial liver stage activity measured as reduction in Plasmodium yoelii schizont area in HepG2-A16-CD81 cells by immuno-fluorescence, and median schizont size at 10uM compound concentration
Type: functional, organism-based
Conditions: for IC50: Plasmodium yoelii, HepG2-A16-CD81
Outline: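 Host and parasite nuclei stained with Hoechst 33342, parasites with αPyHSP70 antibody; 25 images per well by high-content imaging; median parasite (schizont) area measured by automated image analysis, ~50 schizonts per experiment, two or more independent experiments.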

| Structure (SMILES) | Schizont size [um] | IC50 [nM] |
| --- | --- | --- |
| CC[n+]1c(/C=C/N(C)c2ccccc2)n(-c2ccccc2)c2ccc(-c3nc4ccccc4s3)cc21 | 20.14 | 14 |
| COC(OC)C(C)=NNC(N)=S | 78.8 | 4.93 |
| CC1(C)N=C(N)N=C(N)N1c1ccc(I)cc1.Cl | 33.82 | 10 |
| Cc1ccc(N2C(N)=NC(N)=NC2(C)C)cc1.Cl | 35.07 | 10 |
| CC1(C)C2CCC(C2)C1(C)NC(=S)NN=Cc1ccccn1 (configuration not stated) | 28.29 | 17.4 |
| CC[n+]1c(/C=C/C=C2\N(C)c3ccccc3C2(C)C)n(-c2ccccc2)c2cc(Cl)ccc21 | 12.53 | 13.6 |
| c1ccc(-c2cc(N3CCN(c4ccccn4)CC3)nc(-c3ccccn3)n2)nc1 | 24.32 | 17.5 |
| CCCCN1C=CC=C/C1=C\c1sc2ccccc2[n+]1CC | 18.47 | 10.9 |
| CCCc1ccc(C(=O)NC(=O)c2ccccc2O)cc1 | 23.17 | 4.18 |
| CCCCN(CCCC)[P+](N(CCCC)CCCC)(N(CCCC)CCCC)N(CCCC)CCCC | 24.32 | 11.5 |
| CCN1C=C(c2ccc(C)cc2)S/C1=C\c1sc2ccccc2[n+]1C | 37.89 | 4.5 |
| Cc1ccc(-c2nn3c(O)c4c(nc3c2C)CCCC4)cc1 | 28.7 | 11.3 |
| CCOc1ccc(CN(C(=O)COc2ccc(Cl)cc2)C(C)CCCN(CC)CC)cc1.O=C(O)C(F)(F)F (configuration not stated) | 55.32 | 20.4 |
| CCOC(=O)c1ccc2nc(-c3ccccc3)cc(O)c2c1 | 20.67 | 20 |
| CN(Cc1ccccc1)C(=O)CSc1nc(NCc2ccccc2)c2ccccc2n1 | 67.84 | 7.13 |
| C1CCC(NP2(NC3CCCCC3)=NP(NC3CCCCC3)(NC3CCCCC3)=NP(NC3CCCCC3)(NC3CCCCC3)=N2)CC1 | 33.82 | 18.6 |

| Structure (SMILES) | Schizont size [um] | IC50 [nM] |
| --- | --- | --- |
| O=C(NC(=C(Cl)Cl)[P+](c1ccccc1)(c1ccccc1)c1ccccc1)c1ccc(F)cc1 | 26.93 | 14.5 |
| Cc1oc2c(c1C(=O)NC1CCS(=O)(=O)C1)C(=O)c1ccccc1C2=O (configuration not stated) | 17.54 | 2.29 |
| CC[n+]1c(/C=C/C=C2\N(C)c3ccccc3C2(C)C)n(Cc2ccccc2)c2ccccc21 | 13.99 | 6.76 |
| Cc1ccc(-n2c(-c3ccccc3)cc(C=NNC(=O)c3cccc(O)c3)c2-c2ccccc2)cc1 | 26.72 | 20.2 |
| O=C(NC1CC1)C1CCN(c2cccc3c2C(=O)N(Cc2cccc(C(F)(F)F)c2)C3=O)CC1 | 24.01 | 29.3 |
| CC1(C)N=C(N)N=C(N)N1c1ccc(F)cc1.Cl | 38.93 | 18.9 |
| S=C(NN=Cc1ccccn1)NC1CC2CC1C1C=CCC21 (configuration not stated) | 27.45 | 25.6 |
| CN1C(=O)N(C)C(NNC(N)=S)C1NNC(N)=S (configuration not stated) | 117.53 | 15 |
| CCOC(=O)c1cnc2c3c(ccc2c1O)CCCC3 | 26.2 | 10.8 |
| Cc1cccc(N2C(N)=NC(N)=NC2(C)C)c1.Cl | 38.51 | 4.25 |
| CCN1/C(=C/c2ccc3ccccc3[n+]2CC)Sc2sc3ccccc3c21 | 32.77 | 6.21 |
| CCC(/C=C1\Sc2ccc(OC)cc2N1CCCS(=O)(=O)O)=C\c1sc2ccc(OC)cc2[n+]1CCCS(=O)(=O)O | 18.06 | 11.2 |
| CCOc1ccc2ncc(S(=O)(=O)c3ccc(OC)cc3)c(N3CCN(C)CC3)c2c1 | 63.67 | 10.7 |
| CCN1C(C)=C(C)S/C1=C\c1ccc2cc(C)ccc2[n+]1C | 14.93 | 11.3 |
| C=CC[n+]1c(C=C2C=CN(C)C=C2)sc2ccccc21.[I-] | 26.72 | 13.2 |

From ChEMBL document CHEMBL1789904, “Imaging of Plasmodium liver stages to drive next-generation antimalarial drug discovery” (Science, 2011)
